Measured values: article PMC3928098 (Leukemia, 2013)

What was measured:
MM.1S cells [1] = test: RNA synthesis assay, [5'-3H]uridine incorporation, MM.1S; assay type: cell-based, human
cyclin H-CDK7 (K7/H) [2] = test: in vitro cell-free kinase assay, cyclin H-CDK7; assay type: biochemical; conditions: in vitro kinase assays, compared with CDK 1, 2, 3, 4, 5 and 9
cyclin D3-CDK6 (K6/D3) [3] = test: in vitro cell-free kinase assay, cyclin D3-CDK6; assay type: biochemical; conditions: in vitro kinase assays, compared with CDK 1, 2, 3, 4, 5 and 9
[4] = test system: MM cell lines (MM.1S, MM.1R, H929, U266, OPM1, RPMI); test: MTT cell viability assay in MM cell lines; assay type: cell-based; conditions: Homo sapiens
In short: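 MM lines were grown in RPMI-1640 with 10% FBS, 2 mM L-glutamine and pen/strep, then treated with test compound (0–100 nM) for 24 and 48 h. MTT was added for 4 h at 37°C and dissolved in acidified isopropanol. Absorbance was read at 570 nm, corrected at 630 nm, with triplicate cultures.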

[5] = test system: primary tumor cells from MM patients (CD138+); test: MTT viability of primary tumor cells from MM patients; assay type: cell-based, human; conditions: 0-100nM, MTT at 48h
In short: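 Bone marrow mononuclear cells from MM patient aspirates were separated on Ficoll-Hipaque, and plasma cells were purified by anti-CD138 magnetic bead positive selection. Cells were cultured with test compound (0–100 nM) and viability was read by MTT at 48 h (570/630 nm). Values are means ±SD of triplicate cultures.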

healthy donor PBMCs = test: cytotoxicity in healthy donor PBMCs; assay type: cell-based, human; conditions: compared with tumor cells from MM patients, 50nM
In short: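 PBMCs were obtained from healthy volunteer blood by Ficoll-Hipaque gradient separation before exposure to test compound.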

MM.1S cells [6] = test: annexin V-PI apoptosis detection; assay type: cell-based, human; conditions: 50nM, 12 hours
In short: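 MM.1S cells (1 × 10⁶) were exposed to 50 nM test compound or medium for 12–24 h. Cells were stained with annexin V-FITC and PI for 15 min, and annexin V+/PI+ apoptotic cells were counted by flow cytometry.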

MM.1S cells [7] = test: cell cycle analysis by PI flow cytometry; assay type: cell-based, human; conditions: 50nM, 12h
In short: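 MM.1S cells (1 × 10⁶) were cultured in medium or with 50 nM test compound for 12 and 24 h, then washed in ice-cold PBS. They were fixed in 100% ethanol for 1 h at 4°C, treated with RNase for 30 min at 37°C, and stained with propidium iodide. Cell cycle profiles were acquired by flow cytometry and modelled for phase distribution.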

MM.1S cells xenograft = test: MM xenograft murine model, anti-MM activity; assay type: in vivo, CB-17 SCID mice; conditions: for maximum TGI (%): day 14 following end of treatment
In short: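 SCID mice were irradiated, then inoculated s.c. in the upper back 24 h later with MM.1S cells (2.5 × 10⁶ in methods; 3 × 10⁶ in 100 uL RPMI in legend). At ~100 mg tumour, mice were randomised to test compound in D5W pH5.2 or D5W vehicle, IV tail vein daily ×5 (n=8, 9, 10). Calipers every other day; volume = ½·L·W². TGI = 100 − T/C%; log10 cell kill from growth delay and doubling time; survival timed from first treatment day.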

[8] = MM xenograft murine model, body weight and toxicity; assay type: in vivo, CB-17 SCID mice
In short: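 MM.1S s.c. xenografts in irradiated SCID mice; test compound at 30 or 40 mg/kg, or D5W pH5.2 vehicle, given IV by tail vein daily for 5 days once tumours reached ~100 mg. Body weight and tumour size were recorded every alternate day. Mice were euthanised by CO2 if tumour exceeded 2 cm or ulcerated.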

MM.1S cells [9] = test: DNA synthesis assay, [3H-TdR] uptake; assay type: cell-based, human; conditions: BMSCs-stimulated MM.1S cells
In short: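 MM.1S cells (2–3 × 10³/well) were plated alone or with patient-derived BMSCs and exposed to varying test compound concentrations for 8 and 24 h at 37°C. [³H-TdR] ([…]) was pulsed in the last 8 h. Cells were harvested and counted by scintillation. Values are means ±SD of triplicate cultures.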

[10] = test system: U266, OPM1, and RPMI MM cell lines; test: RNA synthesis assay in p53-mutated MM cell lines; assay type: cell-based, human; conditions: 0-100nM, 24h
In short: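 p53-mutant U266, OPM1 and RPMI cells (2–3 × 10³/well) were treated at 37°C with test compound (0–100 nM) for 2 and 24 h. [5′-³H]uridine was then added, and cells were harvested and counted by scintillation. Values are means ±SD of triplicate cultures.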

MM.1S cells [11] = test: NAD+/NADH quantification assay; assay type: cell-based, human; conditions: 50nM
In short: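 MM.1S cells were cultured with 50 nM test compound and 5 × 10⁵ cells were extracted. For total NAD, extract was incubated with NAD Cycling Mix for 5 min at RT to convert NAD+ to NADH. For NADH, extract was heated at 60°C for 30 min to decompose NAD+. Developer was added for 40 min in the dark and read at 450 nm, in duplicate. Ratio = (NADt − NADH)/NADH.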

[12] = test system: p53 knockdown MM.1S cells; test: MTT viability of p53 shRNA knockdown MM.1S; assay type: cell-based, human; conditions: p53 shRNA-transduced MM.1S versus control, MTT 48h
In short: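 MM.1S cells were transduced with lentiviral shTP53 or empty-vector particles in medium with polybrene (8 μg/ml), and medium was refreshed at 24 h. Infection was checked at 72 h by puromycin (2 μg/ml) sensitivity against parental cells, using MTT. Transduced cells were then exposed to test compound and viability was read by MTT, in triplicate cultures.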

[13] = test system: p-RNAPII S2/S5 in MM cell lines; test: western blot of phosphorylated RNAPII S2/S5; assay type: cell-based, human; conditions: 0-8h, 25-100nM, all tested MM cell lines, immunoblot
In short: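 MM cell lines were exposed to test compound (0–100 nM) for 1, 4 and 8 h. Whole-cell lysates were run on SDS-PAGE and transferred to nitrocellulose. Blots were probed with phosphospecific antibodies to RNAPII S2/S5 and re-probed for actin, tubulin or GAPDH as loading controls.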

[14] = test system: p53 DNA binding activity in MM.1S cells; test: sequence specific p53 DNA binding assay; assay type: cell-based, human; conditions: 50nM, 4h
In short: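 MM.1S cells were cultured with medium or 50 nM test compound for 1, 4 and 8 h, and nuclear proteins were then isolated. Extracts were incubated overnight in wells coated with dsDNA carrying the p53 response element. Bound p53 was detected with an anti-p53 primary antibody and an HRP-linked secondary, read colorimetrically at 450 nm, in triplicate.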

[15] = test system: miR-21-3p, miR-19a-5p, miR-92a-1-5p in U266 and OPM1 cells; test: TaqMan specific miRNA assays; assay type: cell-based, human; conditions: 50nM for 8h
In short: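 U266, OPM1 and RPMI cells were cultured for 8 h in medium alone or with 50 nM test compound. Total RNA was isolated with a mirVana kit. miR-21-3p, miR-19a-5p and miR-92a-1-5p were quantified with target-specific TaqMan MicroRNA Assays following the manufacturer's protocol.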

cyclin T1-CDK9 (K9/T1) = conditions: read-out: IC50 K9/T1; in vitro cell-free kinase assay; cited from earlier work
cyclin B1-CDK1 (K1/B1) = conditions: read-out: IC50 K1/B1; in vitro cell-free kinase assay; cited from earlier work
cyclin E-CDK2 (K2/E) = conditions: read-out: IC50 K2/E; in vitro cell-free kinase assay; cited from earlier work
cyclin D1-CDK4 (K4/D1) = conditions: read-out: IC50 K4/D1; in vitro cell-free kinase assay; cited from earlier work
cyclin E-CDK3 (K3/E) = conditions: read-out: IC50 K3/E; in vitro cell-free kinase assay; cited from earlier work
p35-CDK5 (K5/p35) = conditions: read-out: IC50 K5/p35; in vitro cell-free kinase assay; cited from earlier work
cyclin H-CDK7 (K7/H) [16] = conditions: read-out: IC50 K7/H; in vitro cell-free kinase assay; cited from earlier work
cyclin D3-CDK6 (K6/D3) [17] = conditions: read-out: IC50 K6/D3; in vitro cell-free kinase assay; cited from earlier work
Fms = conditions: read-out: IC50 Fms; in vitro cell-free kinase assay; cited from earlier work
GSK-3β = conditions: read-out: IC50 GSK-3β; in vitro cell-free kinase assay; cited from earlier work
TAK1 = conditions: read-out: IC50 TAK1; in vitro cell-free kinase assay; cited from earlier work
C-src = conditions: read-out: IC50 C-src; in vitro cell-free kinase assay; cited from earlier work
AMPK = conditions: read-out: IC50 AMPK; in vitro cell-free kinase assay; cited from earlier work
Jak2 = conditions: read-out: IC50 Jak2; in vitro cell-free kinase assay; cited from earlier work
MEK1 = conditions: read-out: IC50 MEK1; in vitro cell-free kinase assay; cited from earlier work

OC[C@H]1OC(n2cnc3cc(Cl)c(Cl)cc32)[C@H](O)[C@@H]1O (stereo partly drawn) [DRB, 5,6-Dichloro-1—D-ribofuranosylbenzimidazole, reference compound]
effect on RNA synthesis (MM.1S cells [1]; MM.1S, 2h, Suppl. Fig. S3): significantly inhibited RNA synthesis

COCCN1CCN(Cc2ccc(-c3n[nH]c4c3C(=O)c3c(NC(=O)NN5CCOCC5)cccc3-4)cc2)CC1.Cl.Cl [RGB-286638, 1-(3-{4-[4-(2-Methoxyethyl)-piperazin-1-ylmethyl]-phenyl}-4-oxo-1,4-dihydroindeno[1,2-c]pyrazol-5-yl)-3-morpholin-4-yl-urea dihydrochloride]
fold less active against CDK 7 (cyclin H-CDK7 (K7/H) [2]): 44 fold
fold less active against CDK 6 (cyclin D3-CDK6 (K6/D3) [3]): 55 fold
EC50 ([4]; 48 h, read-out: EC50, viability by MTT assay): 20 to 70 nM
IC50 ([4]; read-out: IC50, MM cell proliferation): 50 to 100 nM
cytotoxicity in primary tumor cells from MM patients [5]: comparable cytotoxicity to MM cell lines
cytotoxicity in healthy donor PBMCs (healthy donor PBMCs): less cytotoxicity
apoptotic MM cells, Annexin/PI staining (MM.1S cells [6]): 25%
effect on cell cycle (MM.1S cells [7]): G1 and G2/M cell cycle arrest
maximum TGI (%) (MM.1S cells xenograft; 30 mg/kg IV daily for 5 days): 85.06%
maximum TGI (%) (MM.1S cells xenograft; 40 mg/kg IV daily for 5 days): 86.34%
log10 cell kill (LCK Td: 4.5 days) (MM.1S cells xenograft; both treated groups (30 mg/kg and 40 mg/kg IV, 5 days)): 1.6
survival, first death (MM.1S cells xenograft; both treated groups (30 and 40 mg/kg), controls day 24): 43 days
maximum percentage of body weight (BW) loss ([8]; 30mg/kg dosage schedule, day 5): 8.4%
maximum percentage of body weight (BW) loss ([8]; 40 mg/kg dosing, day 15): 9.9%
toxic deaths ([8]; 30 and 40 mg/kg IV daily for 5 days): No toxic deaths
reduction of total level of transcripts (MM.1S cells [1]; BMSCs-stimulated MM.1S cells, 8h): ~ 50%
effect on transcription (MM.1S cells [1]; BMSCs-stimulated MM.1S cells, 24h): blocked transcription
reduction of RNA synthesis (MM.1S cells [1]; MM.1S, 50nM or 100nM, two hours): 50%
reduction in DNA synthesis (MM.1S cells [9]; 8h): 60%
effect on MM.1S proliferation (MM.1S cells [9]; 24h): complete block
effect on RNA synthesis [10]: significant inhibition
NADH depletion (MM.1S cells [11]): 50%
NADt depletion (MM.1S cells [11]): 30%
cells rescued from RGB-286638-induced cell death by p53 knockdown [12]: 14%
effect on p-RNAPII S2/S5 [13]: rapid downregulation
p53 sequence specific DNA binding [14]: increased p53 DNA binding
miR-21-3p, miR-19a-5p, and miR-92a-1-5p levels [15]: significantly reduced
IC50 (cyclin T1-CDK9 (K9/T1)): 1 nM
IC50 (cyclin B1-CDK1 (K1/B1)): 2 nM
IC50 (cyclin E-CDK2 (K2/E)): 3 nM
IC50 (cyclin D1-CDK4 (K4/D1)): 4 nM
IC50 (cyclin E-CDK3 (K3/E)): 5 nM
IC50 (p35-CDK5 (K5/p35)): 5 nM
IC50 (cyclin H-CDK7 (K7/H) [16]): 44 nM
IC50 (cyclin D3-CDK6 (K6/D3) [17]): 55 nM
IC50 (Fms): 1 nM
IC50 (GSK-3β): 3 nM
IC50 (TAK1): 5 nM
IC50 (C-src): 25 nM
IC50 (AMPK): 41 nM
IC50 (Jak2): 50 nM
IC50 (MEK1): 54 nM
